A short description of experiment [1]: Inhibition of bacterial beta-lactamase OXA-48 expressed in Escherichia coli strain BL21Star(DE3)pRARE using nitrocefin as substrate. Set-up: species or system Bacteria. The procedure, abridged: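 OXA-48 carried its native signal peptide and was purified from the periplasm. The assay ran at 25 °C in 100 mM sodium phosphate pH 7.0 with 50 mM NaHCO3 and 0.2 mg/mL BSA, against 25 μM nitrocefin. Velocities were taken from the linear range. IC50 came from a nonlinear fit of response versus log inhibitor concentration, with bottom and top fixed from controls.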

Experiment [2] in a line: Binding affinity to bacterial His-tagged beta-lactamase OXA-48 expressed in Escherichia coli strain BL21Star(DE3)pRARE by surface plasmon resonance assay. Further details: species or system Bacteria. The procedure, abridged:
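His-tagged OXA-48 amine-coupled to a CM5 chip to around 5000 RU (enzyme at 25 μg/mL in 10 mM MES pH 5.5). Ten dilutions from 400 μM to 10.5 μM were injected for 30 s with 60 s dissociation (300 s for kinetic binders). Sensorgrams were double-referenced. Kd came from a steady-state model with Rmax fixed via a positive control.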

For the compound `CS(=O)(=O)c1cccc(-c2cccc(C(=O)O)c2)c1`, in experiment [1], half-maximal inhibition (IC50) required 120 µM and the pIC50 worked out at 3.91. The same compound showed a Kd in experiment [2] of 150 µM.

With `COc1cccc(-c2cccc(C(=O)O)c2)c1`, in experiment [1], half-maximal inhibition (IC50) required 360 µM and the pIC50 was determined as 3.44. The compound further returned a Kd in experiment [2] of 226 µM.

In experiment [1], `CS(=O)(=O)NCCc1cccc(-c2cccc(C(=O)O)c2)c1` showed an IC50 of 370 µM and a pIC50 of 3.43. This compound also had a dissociation constant (Kd) in experiment [2] of 200 µM.

Regarding `O=C(O)c1cccc(-c2ccc3ccccc3c2)c1`, in experiment [1], the concentration for half-maximal inhibition (IC50) was found to be 110 µM and the pIC50 is listed as 3.98. In experiment [2], this compound showed a Kd of 400 µM.

In experiment [1], `CSc1ccc(-c2cccc(C(=O)O)c2)cc1` yielded an IC50 of 400 µM and a pIC50 of 3.4. This compound also showed a Kd in experiment [2] of 1000 µM.

In experiment [1], `O=C(O)c1cccc(-c2cnc(-n3ccnc3)nc2)c1` came in with an IC50 of 1300 µM and a pIC50 of 2.89. This compound also gave a Kd in experiment [2] of 1000 to 1160 µM.

`O=C(O)c1cccc(-c2ccc3[nH]ccc3c2)c1`: in experiment [1], the IC50 turned out to be 310 µM and the pIC50 was 3.51. In addition, in experiment [2], binding was characterised by a dissociation constant (Kd) of 400 µM.

As to `CC(=O)Nc1cccc(-c2cc(C(=O)O)cc(-c3cccc(NC(C)=O)c3)c2)c1`, in experiment [1], the IC50 is 2.9 µM and the pIC50 is reported as 5.53. In experiment [2], the Kd lay in the range of 20 to 30 µM.

In experiment [1], `CS(=O)(=O)NCc1ccc(-c2cccc(C(=O)O)c2)cc1` returned an IC50 of 450 µM and a pIC50 of 3.35. The Kd in experiment [2] worked out at 240 µM.

For the compound `O=C(O)c1cccc(-c2ccc(NS(=O)(=O)c3ccccc3)cc2)c1`, in experiment [1], the IC50 was found to be 60 µM and the negative-log IC50 (pIC50) stood at 4.25. The affinity in experiment [2], expressed as Kd, was 210 µM.

In experiment [1], `NCCc1cccc(-c2cccc(C(=O)O)c2)c1` had an IC50 of 110 µM and a pIC50 of 3.95. Moreover, the Kd in experiment [2] turned out to be 300 µM.

In experiment [1], `COc1ccccc1-c1cccc(C(=O)O)c1` registered an IC50 of 250 µM and a pIC50 of 3.6. In addition, the Kd in experiment [2] was 123 µM.

In experiment [1], `O=C(O)c1cccc(-c2ccc(O)cc2)c1` came in with an IC50 of 470 µM and a pIC50 of 3.33. Moreover, binding in experiment [2] was put at a Kd of 170 µM.

In experiment [1], `O=C(O)c1cccc(-c2ccccc2F)c1` yielded an IC50 of 130 µM and a pIC50 of 3.89. The same compound registered a Kd in experiment [2] of 170 µM.

For the compound `O=C(O)c1cccc(-c2ccc(F)cc2)c1`, in experiment [1], the IC50 stood at 360 µM and the pIC50 stood at 3.45. Also, in experiment [2], binding was put at a Kd of 312 µM.

As for `NC(=O)c1cccc(-c2cccc(C(=O)O)c2)c1`, in experiment [1], the IC50 is 260 µM and the pIC50 was found to be 3.58. Binding in experiment [2] was characterised by a dissociation constant (Kd) of 220 µM.

In experiment [1], `O=C(O)c1cccc(-c2cccc(-c3nnn[nH]3)c2)c1` yielded a concentration for half-maximal inhibition (IC50) of 60 µM and a pIC50 of 4.24. Besides, the Kd in experiment [2] was 70 µM.

In experiment [1], `Cn1cccc1-c1cccc(C(=O)O)c1` showed a 50% inhibitory concentration (IC50) of 500 µM and a pIC50 of 3.3. Binding in experiment [2] was characterised by a dissociation constant (Kd) of 590 µM.

In experiment [1], `CS(=O)(=O)Nc1ccc(-c2cccc(C(=O)O)c2)cc1` returned an IC50 of 370 µM and a pIC50 of 3.43. For the same compound, the affinity in experiment [2], expressed as Kd, was 100 µM.

Take `CC(=O)OCc1cccc(-c2cccc(C(=O)O)c2)c1`: in experiment [1], it took 250 µM to reach half-maximal inhibition (IC50) and the pIC50 is 3.6. The Kd in experiment [2] lay in the range of 140 to 181 µM.

Regarding `CN(C)c1ccc(-c2cccc(C(=O)O)c2)cc1`, in experiment [1], the IC50 turned out to be 390 µM and the pIC50 amounted to 3.41. Also, the Kd in experiment [2] came to 220 µM.

As for `CC(=O)Nc1cccc(-c2cc(C(=O)O)cc(-c3ccncc3)c2)c1`, in experiment [1], the IC50 worked out at 100 µM and the pIC50 worked out at 3.99. This compound had a Kd in experiment [2] of 70 µM.

In experiment [1], `O=C(O)c1cccc(-c2ccccc2O)c1` registered an IC50 of 50 µM and a pIC50 of 4.3. In addition, in experiment [2], the Kd was found to be 175 µM.

In experiment [1], `O=C(O)c1cccc(-c2cccc(O)c2)c1` yielded an IC50 of 110 µM and a pIC50 of 3.97. In addition, binding in experiment [2] was characterised by a dissociation constant (Kd) of 110 µM.

For the compound `CC(=O)NCCc1ccc(-c2cccc(C(=O)O)c2)cc1`, in experiment [1], half-maximal inhibition (IC50) required 520 µM and the pIC50 was 3.28. The Kd in experiment [2] is 190 µM.

In the case of `O=C(O)c1cccc(-c2cncnc2)c1`, in experiment [1], it took 800 µM to reach half-maximal inhibition (IC50) and the pIC50 is given as 3.1. The compound further registered a Kd in experiment [2] of 900 µM.

In experiment [1], `O=C(O)c1cccc(-c2cccc(CO)c2)c1` displayed an IC50 of 900 µM and a pIC50 of 3.04. The affinity in experiment [2], expressed as Kd, was 230 µM.

On to `CS(=O)(=O)c1ccc(-c2cccc(C(=O)O)c2)cc1`, for which, in experiment [1], it took 380 µM to reach half-maximal inhibition (IC50) and the pIC50 is 3.42. The compound further had a Kd in experiment [2] of 361 µM.

Consider `O=C(O)c1cc(-c2ccc3ncccc3c2)cc(-c2ccc3ncccc3c2)c1`, for which, in experiment [1], the IC50 was determined as 110 µM and the pIC50 worked out at 3.94. The compound further had a Kd in experiment [2] of 70 µM.

For the compound `O=C(O)c1cccc(-c2cncs2)c1`, in experiment [1], the IC50 stood at 800 µM and the pIC50 was 3.09. The compound further registered a Kd in experiment [2] of 900 µM.

In experiment [1], `NCc1ccc(-c2cccc(C(=O)O)c2)cc1` came in with a 50% inhibitory concentration (IC50) of 1400 µM and a pIC50 of 2.85. Also, in experiment [2], binding was put at a Kd of 550 µM.

In experiment [1], `O=C(O)c1cccc(-c2cccc(F)c2)c1` came in with an IC50 of 130 µM and a pIC50 of 3.88. Moreover, binding in experiment [2] was characterised by a dissociation constant (Kd) of 240 µM.

On to `COc1ccc(-c2cccc(C(=O)O)c2)cc1`, for which, in experiment [1], it took 150 µM to reach half-maximal inhibition (IC50) and the pIC50 was 3.82. In experiment [2], this compound came in with a Kd of 250 µM.

In experiment [1], `Cc1nc(N)ncc1-c1cccc(C(=O)O)c1` returned an IC50 of 350 µM and a pIC50 of 3.46. This compound also gave a Kd in experiment [2] of 113 µM.

In the case of `CS(=O)(=O)NCc1cccc(-c2cccc(C(=O)O)c2)c1`, in experiment [1], half-maximal inhibition (IC50) required 110 µM and the pIC50 is reported as 3.96. In experiment [2], this compound had a Kd of 110 µM.

For `CC(=O)NCc1cccc(-c2cccc(C(=O)O)c2)c1`, in experiment [1], the IC50 amounted to 130 µM and the negative-log IC50 (pIC50) worked out at 3.89. Further, the Kd in experiment [2] was determined as 130 µM.

In experiment [1], `COC(=O)c1cccc(-c2cccc(C(=O)O)c2)c1` yielded an IC50 of 260 µM and a pIC50 of 3.59. Besides, in experiment [2], binding was put at a Kd of 144 µM.

In the case of `NCc1cccc(-c2cccc(C(=O)O)c2)c1`, in experiment [1], the IC50 is 600 µM and the negative-log IC50 (pIC50) was 3.22. The compound also registered a Kd in experiment [2] of 800 µM.

In experiment [1], `NC(=O)c1ccc(-c2cccc(C(=O)O)c2)cc1` yielded an IC50 of 180 µM and a pIC50 of 3.73. For the same compound, the Kd in experiment [2] lay in the range of 200 to 350 µM.

Take `COC(=O)c1ccccc1-c1cccc(C(=O)O)c1`: in experiment [1], the IC50 came out at 210 µM and the pIC50 was 3.69. In addition, the Kd in experiment [2] worked out at 200 µM.

In experiment [1], `NCCc1ccc(-c2cccc(C(=O)O)c2)cc1` showed an IC50 of 1000 µM and a pIC50 of 2.98. Also, in experiment [2], binding was put at a Kd of 970 µM.

In experiment [1], `Nc1ccc(-c2cccc(C(=O)O)c2)cc1` showed an IC50 of 330 µM and a pIC50 of 3.48. In experiment [2], this compound had a Kd of 330 µM.

Regarding `CC(=O)Nc1cccc(-c2cc(C(=O)O)cc(-c3ccc4ncccc4c3)c2)c1`, in experiment [1], the IC50 stood at 2.9 µM and the pIC50 was found to be 5.54. In experiment [2], this compound displayed a Kd of 49 to 60 µM.

`Cc1ccccc1-c1cccc(C(=O)O)c1`: in experiment [1], the IC50 was determined as 90 µM and the pIC50 worked out at 4.05. In experiment [2], this compound yielded a Kd of 170 µM.

In experiment [1], `O=C(O)c1cccc(-c2ccc(-c3nnn[nH]3)cc2)c1` returned an IC50 of 36 µM and a pIC50 of 4.48. Besides, the affinity in experiment [2], expressed as Kd, was 70 µM.

For `Cc1cccc(-c2cccc(C(=O)O)c2)c1`, in experiment [1], half-maximal inhibition (IC50) was put at 170 µM and the pIC50 was 3.78. In addition, binding in experiment [2] was characterised by a dissociation constant (Kd) of 300 µM.

As to `Nc1ccc(-c2cccc(C(=O)O)c2)cn1`, in experiment [1], the IC50 was 170 µM and the pIC50 was 3.76. This compound yielded a Kd in experiment [2] of 130 µM.

With `CC(=O)NCCc1cccc(-c2cccc(C(=O)O)c2)c1`, in experiment [1], the IC50 is 230 µM and the pIC50 is given as 3.64. In experiment [2], this compound showed a Kd of 170 µM.

For the compound `CC(=O)Nc1ccc(-c2cc(C(=O)O)cc(-c3ccc(NC(C)=O)cc3)c2)cc1`, in experiment [1], half-maximal inhibition (IC50) was put at 48 µM and the pIC50 worked out at 4.32. This compound also gave a Kd in experiment [2] of 70 µM.

In experiment [1], `CC(=O)Nc1cccc(-c2cccc(C(=O)O)c2)c1` came in with an IC50 of 35 µM and a pIC50 of 4.45. This compound registered a Kd in experiment [2] of 100 µM.

In experiment [1], `O=C(O)c1cccc(-c2ccccn2)c1` came in with an IC50 of 35 µM and a pIC50 of 4.46. The compound further gave a Kd in experiment [2] of 159 µM.

For the compound `CC(=O)Nc1ccc(-c2cccc(C(=O)O)c2)cc1`, in experiment [1], the midpoint of inhibition, the IC50, lay at 450 µM and the pIC50 is 3.35. This compound displayed a Kd in experiment [2] of 290 µM.

In experiment [1], `O=C(O)c1cccc(-c2ccc3cccnc3c2)c1` registered an IC50 of 240 µM and a negative logarithm of the IC50 (pIC50) of 3.61. Besides, the affinity in experiment [2], expressed as Kd, was 160 µM.

For the compound `CC(=O)c1ccc(-c2cccc(C(=O)O)c2)cc1`, in experiment [1], the IC50 amounted to 380 µM and the pIC50 worked out at 3.42. For the same compound, in experiment [2], binding was put at a Kd of 280 µM.

Source of the values: ChEMBL document CHEMBL4145487, “A focused fragment library targeting the antibiotic resistance enzyme - Oxacillinase-48: Synthesis, structural evaluation and inhibitor design” (Eur J Med Chem, 2018).
